Results on three compounds are retold here after ChEMBL document CHEMBL1126595, “Studies directed toward the design of orally active renin inhibitors. 2. Development of the efficacious, bioavailable renin inhibitor (2S)-2-benzyl-3- [[(1-methylpiperazin-4-yl)sulfonyl]propionyl]-3-thiazol-4-yl-L-alanine amide of (2S,3R,4S)-2-amino-1-cyclohexyl-3,4-dihydroxy-6-methylheptane …” (J Med Chem, 1993).

The nature of data set [1]: Bioavailability in the portal circulation after 30 minutes was determined after intraduodenal dose of 10 mg/kg in rat by renin inhibition assay. The class given is ADME, organism-based. The following applies: plasma (portal circulation), read-out: Plasma level. The method in brief:
(§1)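 Screening model in anesthetized rats given 10 mg/kg intraduodenally. Formulation was ethanol stock with 110 mol % HCl, diluted with aqueous hydroxypropyl methylcellulose to 25% ethanol. Systemic and portal blood drawn at 10 and 30 min in the same animals. Drug level (ng/mL) measured by HPLC or renin inhibition assay. Mean ± SEM, n = 3 unless noted.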

Data set [2] in a line: Bioavailability was determined after intraduodenal dose of 10 mg/kg in monkey (compared to 0.3 mg/kg intravenous dose), determined by renin inhibition assay. Format: ADME, organism-based. As to conditions: simiiformes, in vivo, read-out: Bioavailabiility. The method in brief:
(§2)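 Anesthetized, salt-depleted cynomolgus monkeys dosed intraduodenally at 10 mg/kg in HCl salt/ethanol–hydroxypropyl methylcellulose vehicle (25% ethanol). Systemic and portal plasma drug levels measured by renin inhibition assay. AUC in ng h/mL. Bioavailability compared against an iv dose of 0.3 mg/kg or 1.0 mg/kg, the latter taken from earlier work. Mean ± SEM.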

For data set [3], the target named is Renin (Canis lupus familiaris). Put plainly: In vitro inhibitory concentration against dog plasma renin at pH 7.4.
Data set [4] is described as follows: Integrated area under the plasma drug level-time curve was determined in systemic circulation after intraduodenal dose of 10 mg/kg in monkey determined by renin inhibition assay. Format: ADME, organism-based. Also noted: dose 10 mg/kg, route intraduodenal. The following applies: simiiformes. The method in brief: as §2
Data set [5] is described as follows: Partition coefficient in the octanol/water phase at pH 7.4. Format: physicochemical. The gist of the method:
(§3)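 log P measured by octanol/water partition at pH 7.4.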

Data set [6] can be described thus: Bioavailability in the portal circulation after 10 minutes was determined after intraduodenal dose of 10 mg/kg in rat by renin inhibition assay. Format: ADME, organism-based. As to conditions: plasma (portal circulation), read-out: Plasma level. The method in brief: as §1
Data set [7] is described as follows: Bioavailability in the systemic circulation after 30 minutes was determined after intraduodenal dose of 10 mg/kg in rat by renin inhibition assay. The class given is ADME, organism-based. As to conditions: plasma (systemic circulation), read-out: Plasma level. The gist of the method:
as §1

The nature of data set [8]: Bioavailability was determined after intraduodenal dose of 10 mg/kg in rat, determined by renin inhibition assay. The class given is ADME, organism-based. As to conditions: in vivo, read-out: Bioavailabiility. The gist of the method:
(§4)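 Intraduodenal 10 mg/kg to anesthetized rats or ferrets. Compound dissolved in ethanol with 110 mol % HCl, then diluted in aqueous hydroxypropyl methylcellulose to 25% ethanol (10 mg/mL). Plasma sampled id rat 15, 30, 60, 120 min; id ferret 5, 15, 30, 60, 120, 180 min. Drug measured by renin inhibition assay or HPLC. AUC in ng h/mL. Bioavailability is relative to iv 1.0 mg/kg (rat) or 0.3 mg/kg (ferret).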

Data set [9] is described as follows: In vitro inhibitory concentration against monkey plasma renin at pH 7.4.
Data set [10] is described as follows: Hypotension peak is percentage change from predose baseline pressure observed after intraduodenal dose of 10 mg/kg in monkey. Format: ADME, organism-based. Also noted: dose 10 mg/kg, route intraduodenal. The following applies: simiiformes, in vivo, other. The gist of the method:
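Anesthetized, salt-depleted cynomolgus monkeys given 10 mg/kg intraduodenally. Mean arterial pressure followed for up to 5 h. Peak fall expressed as % change from predose baseline. Difference from baseline significant if P < 0.05. Mean ± SEM.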

A short description of data set [11]: Peak concentration was determined in systemic circulation after intraduodenal dose of 10 mg/kg in rat, determined by renin inhibition assay. The class given is ADME, organism-based. Also noted: dose 10 mg/kg, route intraduodenal. As to conditions: in vivo, read-out: Activity. The method in brief: as §4
Data set [12] in a line: Peak concentration was determined in systemic circulation after intraduodenal dose of 10 mg/kg in monkey, determined by renin inhibition assay. The class given is ADME, organism-based. Also noted: dose 10 mg/kg, route intraduodenal. The following applies: simiiformes, in vivo, read-out: Activity. The gist of the method:
as §2

The target in data set [13] is T1, Renin (Rattus norvegicus, UniProt P08424).
T1 sequence (P08424 whole entry): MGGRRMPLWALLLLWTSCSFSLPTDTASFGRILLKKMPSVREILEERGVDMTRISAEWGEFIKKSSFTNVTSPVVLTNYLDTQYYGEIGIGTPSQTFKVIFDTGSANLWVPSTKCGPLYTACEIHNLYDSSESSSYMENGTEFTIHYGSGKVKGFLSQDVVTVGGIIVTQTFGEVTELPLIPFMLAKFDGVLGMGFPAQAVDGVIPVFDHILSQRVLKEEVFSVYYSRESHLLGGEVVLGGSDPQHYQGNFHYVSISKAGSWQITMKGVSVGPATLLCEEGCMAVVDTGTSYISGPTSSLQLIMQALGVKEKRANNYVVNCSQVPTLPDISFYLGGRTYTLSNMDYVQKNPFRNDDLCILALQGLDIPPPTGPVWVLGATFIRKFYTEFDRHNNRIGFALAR
Description: In vitro inhibitory concentration against rat plasma renin at pH 7.4. The class given is cell-free.

Data set [14] is described as follows: Solubility at pH 7.4. The following applies: buffer. Format: physicochemical.
A short description of data set [15]: Integrated area under the plasma drug level-time curve was determined in systemic circulation after intraduodenal dose of 10 mg/kg in rat, determined by renin inhibition assay. The class given is ADME, organism-based. More on the design: dose 10 mg/kg, route intraduodenal. The gist of the method:
as §4

Data set [16] in a line: Peak concentration was determined in systemic circulation after intraduodenal dose of 10 mg/kg in ferret, determined by renin inhibition assay. Format: ADME, organism-based, Mustela putorius furo. More on the design: dose 10 mg/kg, route intraduodenal. As to conditions: in vivo, read-out: Activity. The method in brief: as §4
A short description of data set [17]: Integrated area under the plasma drug level-time curve was determined in systemic circulation after intraduodenal dose of 10 mg/kg in ferret, determined by renin inhibition assay. The class given is ADME, organism-based, Mustela putorius furo. Also noted: dose 10 mg/kg, route intraduodenal. The gist of the method: as §4
A short description of data set [18]: Bioavailability was determined after intraduodenal dose of 10 mg/kg in ferret, determined by renin inhibition assay. Format: ADME, organism-based, Mustela putorius furo. The following applies: in vivo, read-out: Bioavailabiility. The gist of the method:
as §4

Data set [19] can be described thus: Bioavailability in the systemic circulation after 10 minutes was determined after intraduodenal dose of 10 mg/kg in rat by renin inhibition assay. Format: ADME, organism-based. As to conditions: plasma (systemic circulation), read-out: Plasma level. The method in brief:
as §1

The nature of data set [20]: Peak concentration was determined in portal circulation after intraduodenal dose of 10 mg/kg in monkey. Format: ADME, organism-based. More on the design: dose 10 mg/kg, route intraduodenal. As to conditions: simiiformes, in vivo, read-out: Activity. The gist of the method:
as §2

The nature of data set [21]: Integrated area under the plasma drug level-time curve was determined in portal circulation after intraduodenal dose of 10 mg/kg in monkey. The class given is ADME, organism-based. The following applies: simiiformes. More on the design: dose 10 mg/kg, route intraduodenal. The gist of the method: as §2
In data set [22] the target is T2, Renin (Homo sapiens, UniProt P00797).
T2 sequence (P00797 whole entry): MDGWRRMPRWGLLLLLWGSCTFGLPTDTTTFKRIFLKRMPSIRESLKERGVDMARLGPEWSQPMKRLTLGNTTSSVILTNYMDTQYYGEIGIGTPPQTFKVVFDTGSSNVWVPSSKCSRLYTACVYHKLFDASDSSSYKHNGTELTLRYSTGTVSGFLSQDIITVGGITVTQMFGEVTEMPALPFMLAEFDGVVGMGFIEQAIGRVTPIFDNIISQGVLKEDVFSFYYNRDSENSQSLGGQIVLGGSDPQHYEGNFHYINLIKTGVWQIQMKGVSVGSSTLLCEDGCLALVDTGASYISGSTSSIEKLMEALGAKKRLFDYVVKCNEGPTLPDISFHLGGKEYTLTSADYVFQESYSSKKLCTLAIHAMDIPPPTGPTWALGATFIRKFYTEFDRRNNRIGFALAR
Description: In vitro inhibitory concentration against human plasma renin at pH 7.4. Format: cell-free.

Data set [23] can be described thus: Bioavailability in the portal circulation after 30 minutes was determined after intraduodenal dose of 10 mg/kg in rat by HPLC method. The class given is ADME, organism-based. As to conditions: plasma (portal circulation), read-out: Plasma level. The method in brief:
as §1

A short description of data set [24]: Bioavailability in the portal circulation after 10 minutes was determined after intraduodenal dose of 10 mg/kg in rat by HPLC method. Format: ADME, organism-based. As to conditions: plasma (portal circulation), read-out: Plasma level. The method in brief:
as §1

The nature of data set [25]: Partition coefficient in octanol/water phase at pH 7.4. Format: physicochemical. The gist of the method:
as §3

Data set [26] in a line: Bioavailability in the systemic circulation after 10 minutes was determined after intraduodenal dose of 10 mg/kg in rat by HPLC method. Format: ADME, organism-based. As to conditions: plasma (systemic circulation), read-out: Plasma level. The method in brief:
as §1

Data set [27] deals with T2, Renin. Put plainly: Inhibitory concentration against human plasma renin at pH 7.4. The class given is cell-free.
The nature of data set [28]: Bioavailability in the systemic circulation after 30 minutes was determined after intraduodenal dose of 10 mg/kg in rat by HPLC method. The class given is ADME, organism-based. The following applies: plasma (systemic circulation), read-out: Plasma level. The gist of the method:
as §1

Data set [29] in a line: Bioavailability was determined after intraduodenal dose of 10 mg/kg in monkey (compared to 0.3 mg/kg intravenous dose). The class given is ADME, organism-based. The following applies: simiiformes, in vivo, read-out: Bioavailabiility. The gist of the method:
as §2

The nature of data set [30]: Peak concentration was determined in systemic circulation after intraduodenal dose of 10 mg/kg in monkey. The following applies: simiiformes, in vivo, read-out: Activity. Also noted: dose 10 mg/kg, route intraduodenal. Format: ADME, organism-based. The gist of the method: as §2
Data set [31] in a line: Integrated area under the plasma drug level-time curve was determined in systemic circulation after intraduodenal dose of 10 mg/kg in monkey. Format: ADME, organism-based. More on the design: dose 10 mg/kg, route intraduodenal. The following applies: simiiformes. The method in brief: as §2

In brackets after ≈: the same amount, converted by molar mass.

A word on the IC50: it is the concentration that gives 50% inhibition. As a reminder, the AUC is the area under the concentration-time curve, a measure of exposure. The term logD denotes lipophilicity at a set pH, counting ionised and neutral species. One may read the solubility as how much of the substance goes into solution per volume. Consider `CC(C)C[C@H](O)[C@H](O)[C@H](CC1CCCCC1)NC(=O)[C@H](Cc1cscn1)NC(=O)[C@@H](CC(=O)N(C)CCc1ccccn1)Cc1ccccc1`, for which the concentration at 0.5 h turned out to be 560 ng/mL in [1] and 230 ng/mL in data set [7]. The values for the bioavailability in [2], in data set [8] and in data set [18] were 3.1%, 27% and 68%, respectively. The IC50 in data set [3] is 33 nM; in data set [9], 0.76 nM; in [13], above 10000 nM; in [22] it was 2.6 nM. Moreover, the AUC in [4] is 260 ng·h/mL; in data set [15], 1300 ng·h/mL; in [17], 1100 ng·h/mL; in [21], 3400 ng·h/mL. Also, the logD in [5] is 4.22. Also, the concentration at 10 min turned out to be 550 ng/mL in data set [6] and 220 ng/mL in data set [19]. Also, the Change in data set [10] came to 28%. Moreover, the Cmax in data set [11] turned out to be 980 ng/mL; in data set [12], 70 ng/mL; in data set [16], 510 ng/mL; in data set [20], 1200 ng/mL. The same compound yielded a solubility in data set [14] of 13 µg/mL (≈ 18.4 µM).
On to `CC(C)C[C@H](O)[C@H](O)[C@H](CC1CCCCC1)NC(=O)[C@H](Cc1cscn1)NC(=O)[C@@H](CC(=O)N(C)CCCN(C)C)Cc1ccccc1`, for which the concentration at 0.5 h in [23] amounted to 270 ng/mL; in [28] it was 47 ng/mL. Moreover, the results for the concentration at 10 min in data set [24] and in data set [26] were 580 ng/mL and 93 ng/mL, respectively. Besides, the logD in data set [25] was determined as 2.83. In addition, it took 8.1 nM to reach half-maximal inhibition in data set [27] (IC50).
On to `CC(C)C[C@H](O)[C@H](O)[C@H](CC1CCCCC1)NC(=O)[C@H](Cc1cscn1)NC(=O)[C@H](Cc1ccccc1)CS(=O)(=O)C1CCN(C)CC1`, for which the bioavailability in data set [29] was 1.8%. This compound also gave a log distribution coefficient (logD) in [5] of 3.61. In data set [10], this compound showed a Change of 23%. Further, the Cmax came out at 72 ng/mL in data set [30] and 550 ng/mL in data set [20]. In addition, in data set [27], the IC50 was found to be 4 nM. Besides, the results for the AUC in data set [21] and in data set [31] were 530 ng·h/mL and 110 ng·h/mL, respectively.
